S100A4 inh HTS = blocks human S100A4 binding to myosin IIA peptide; P26447; S100A4/TAMRA-MyoIIA peptide fluorescence polarization; inhibition, % at 10.7 µM; 360,000 tested, 0.14% active; AID 652163;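 active = mean inhibition of at least 70% across replicates, with every replicate also reaching that level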
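Material: S100A4 monomer (human). Medium: Calcium-containing HEPES buffer, pH 7.2. Probe or stimulus: labelled myosin peptide probe, 5 nM. Compound dosing: one concentration per compound. Timing: polarization read 5 min after assay mix addition, stable 5–60 min. Benchmarks: DMSO as neutral control, TFP as positive control.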
miR-122 sensor = miR-122 inhibition in Huh7 cells; Huh7 miR-122 Renilla luciferase sensor, 48 h; neutral wells = 0, positive control = 100; activation (reporter increase), % at 12.5 µM; 340,000 tested, 0.3% active;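 active = mean replicate activation score at least 90 and every replicate individually at or above 90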;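 note: higher luciferase means less miR-122 activity so hits act as miR-122 inhibitors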
Rtt109 Vps75 = blocks Candida albicans Rtt109/Vps75 acetyltransferase activity | Q5AAJ8 | purified Rtt109/Vps75, ThioGlo CoA-SH fluorescence, 4 h | inhibition, % at 34.9 µM | 330,000 tested, 0.16% active | AID 540336;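 active = inhibition of at least 50% in every replicate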
AF4-AF9 inh = MLL-AF4/AF9 protein interaction inhibition. P42568. AlphaScreen, biotin-AF4 peptide binding to FLAG-AF9. inhibition, % at 10 µM. 350,000 tested, 0.47% active;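 active = every replicate reaching a set inhibition limit, whatever the replicate mean, cut at about 25% in these data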;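 note: 0% = plate neutral control median and 100% = total signal loss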
ERAP1 HTS inh = blocks human ERAP1 aminopeptidase activity; recombinant ERAP1, Leu-AMC fluorescence, 60 min; inhibition, % at 10.7 µM; 340,000 tested, 0.15% active;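 active = mean replicate inhibition of at least 30%, or all replicates individually reaching that 30% level; inactive = mean below 30% and not every replicate reaching it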;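 note: 0% = neutral control wells and 100% = L-leucinethiol positive control wells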
Target sequence (Q9NZ08 whole entry, looked up): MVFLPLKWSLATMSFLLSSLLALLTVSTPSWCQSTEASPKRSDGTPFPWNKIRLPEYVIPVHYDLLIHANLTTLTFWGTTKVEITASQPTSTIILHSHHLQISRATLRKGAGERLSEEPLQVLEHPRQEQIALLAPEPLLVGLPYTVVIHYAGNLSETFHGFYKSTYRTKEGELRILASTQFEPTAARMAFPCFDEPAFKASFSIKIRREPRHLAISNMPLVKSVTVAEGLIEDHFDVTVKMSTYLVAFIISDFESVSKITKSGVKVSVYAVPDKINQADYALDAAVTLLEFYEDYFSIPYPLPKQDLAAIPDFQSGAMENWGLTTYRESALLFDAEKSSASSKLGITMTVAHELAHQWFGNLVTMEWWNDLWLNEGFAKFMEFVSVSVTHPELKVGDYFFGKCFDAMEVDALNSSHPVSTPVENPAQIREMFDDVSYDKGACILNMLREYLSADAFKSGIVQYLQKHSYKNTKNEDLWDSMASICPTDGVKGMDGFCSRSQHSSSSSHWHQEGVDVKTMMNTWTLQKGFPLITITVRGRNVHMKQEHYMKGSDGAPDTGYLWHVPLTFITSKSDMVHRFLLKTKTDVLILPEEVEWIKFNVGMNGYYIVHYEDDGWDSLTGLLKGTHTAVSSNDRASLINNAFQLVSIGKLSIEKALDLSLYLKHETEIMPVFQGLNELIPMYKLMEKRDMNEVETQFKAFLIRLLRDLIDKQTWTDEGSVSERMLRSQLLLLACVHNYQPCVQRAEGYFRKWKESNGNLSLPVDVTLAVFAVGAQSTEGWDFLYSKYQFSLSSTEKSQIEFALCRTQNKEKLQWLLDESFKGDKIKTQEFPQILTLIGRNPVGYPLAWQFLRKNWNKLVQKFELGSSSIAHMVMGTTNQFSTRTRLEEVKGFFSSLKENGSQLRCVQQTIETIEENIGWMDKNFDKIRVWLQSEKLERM
The depositor's hits bear a star; u = inconclusive; x = no result shown; ! = a repeat was not active; [ ] = another dose, or the depositor's remark. Compounds with a hit are over-represented: about 0.86% of the library has one in this group of screens.

SMILES	S100A4 inh HTS	miR-122 sensor	Rtt109 Vps75	AF4-AF9 inh	ERAP1 HTS inh
CC(=O)N1C[C@@H]2[C@H](c3ccccc31)[C@H](CO)N2S(=O)(=O)c1ccccc1	-9	-17[16.7 µM]	x	2	0
O=C(O)[C@@H]1CCCN1C(=O)c1ccccc1N1C(=O)[C@@H]2Cc3c([nH]c4ccccc34)C(c3cccc(Cl)c3)N2C1=O (stereo partly specified)	-1	8	7	1	33*
O=C1c2ccccc2C(=O)c2c(NCc3cccnc3)cccc21	x	1	2	x	x
COc1ccc(-c2c(-c3ccccc3)c(C(=O)C(=O)NCCCN(C)C)n3ccc4cc(OC)c(OC)cc4c23)cc1OC	-8	-38	2	38*	-1
C[C@H](CO)N1C[C@H](C)[C@H](CN(C)Cc2ccncc2)Oc2cc(C#CC3CC3)ccc2S1(=O)=O	-5	-2[16.7 µM]	x	4	0
CCOc1cc2c3c(c1)C(C)=CC(C)(C)N3C(=O)C2=O	-4	4	6	16	0
CCN(CC)CCNc1ccc(C)c2sc3ccc(O)cc3c(=O)c12	-8	-1	5	50*	14
C[C@@H]1CN([C@H](C)CO)C(=O)c2ccccc2-c2ccccc2CO[C@H]1CN(C)C(=O)Oc1ccccc1	94*	x	x	6	-4
CN1CCN(S(=O)(=O)c2cccc(C(=O)Nc3cc(Cl)ccc3N3CCOCC3)c2)CC1	-5	-4	-6	6	61*
Cc1noc(C)c1S(=O)(=O)N(C)C[C@H]1Oc2ccc(NC(=O)C3CC3)cc2CC(=O)N([C@@H](C)CO)C[C@@H]1C	-3	14[16.7 µM]	x	0	0
CCOc1ccc(CCNC(=O)C2CCN(c3nnc(-n4cccc4)s3)CC2)cc1	6	2	5	4	-1
COc1ccc(CN(C)C[C@H]2Oc3c(NC(=O)NC4CCCCC4)cccc3C(=O)N([C@H](C)CO)C[C@@H]2C)cc1	39	255*[16.7 µM]	x	8	-15
O=C(C1CCCC1)N1CC[C@@H]2[C@H](CO)Nc3ccc(C4=CCCCC4)cc3[C@@H]21	0	x	x	34*	-3
CC(=O)Nc1ccc(C(=O)N2CC(=O)NC(=O)C2)cc1	-6	-7	63*	-4	x
Cc1ccc(-c2nnc(-c3cccc4ccccc34)o2)cc1	3	3	-1	7	0
C[C@H](CO)N1C[C@H](C)[C@@H](CN(C)C(=O)CC2CC2)Oc2cc(C3=CCCC3)ccc2S1(=O)=O	6	11[16.7 µM]	x	-5	-1
Cc1ccc(S(=O)(=O)N(C)C[C@@H]2Oc3c(NC(=O)C4CCCCC4)cccc3C(=O)N([C@H](C)CO)C[C@@H]2C)cc1	109*	35[16.7 µM]	x	-4	-6
CCCCCCCCCCOC(=O)Cn1c(COc2ccc(OC)cc2)[n+](C)c2ccccc21	x	-24	84*!	x	x
CSc1ccccc1OCc1cc(C(=O)NCCN2CCCc3ccccc32)no1	95*	x	14	1	0
Cc1cc(O)c(C(C)C)cc1N=Nc1ccccc1C(=O)O	-20	190*	10	-8	x
CN(C)c1ccc(CN2CCC(C(=O)NC(c3ccc(F)cc3)c3ccc4ccccc4n3)CC2)cc1 (stereo unspecified)	0	7	x	42*	-5
CC(=O)Nc1ccc(S(=O)(=O)NC2CC3CCC2C3)cc1 (stereo unspecified)	-6	31	6	-1	1
C[C@H]1CN([C@@H](C)CO)C(=O)c2cc(NS(=O)(=O)c3ccccc3)ccc2O[C@@H]1CN(C)S(=O)(=O)c1ccc(Cl)cc1	x	7[16.7 µM]	x	x	x
COc1ccc(N=C2S/C(=C\c3ccc(N4CCOCC4)o3)C(=O)N2CCc2c[nH]c3ccccc23)cc1	x	-24	-1	x	x
CN(C)Cc1c(O)ccc2ccccc12	-11	x	-1	31*	2
SMILES	S100A4 inh HTS	miR-122 sensor	Rtt109 Vps75	AF4-AF9 inh	ERAP1 HTS inh
C[C@@H]1CN([C@H](C)CO)C(=O)c2cc(NC(=O)CCC(F)(F)F)ccc2O[C@H]1CN(C)C(=O)Nc1ccccc1	-5	0[16.7 µM]	x	-11	-1
C[C@H]1CN([C@@H](C)CO)C(=O)c2cc(NC(=O)CCC(F)(F)F)ccc2O[C@H]1CN(C)C(=O)Nc1ccc(F)cc1	-1	-1[16.7 µM]	x	-1	-2
O=C(C1CCCC1)N1CC[C@@H]2[C@@H](CO)Nc3ccc(-c4cccc(F)c4)cc3[C@@H]21	-3	x	x	25*	0
O=C(Cc1ccccc1[N+](=O)[O-])Nc1nccs1	0	2	4	u	x
COc1ccc(N(CC(=O)Nc2cc(C)on2)S(=O)(=O)c2cc(C)ccc2C)cc1	x	232*	x	x	x
CN(C)c1ccc(C=c2c3ccccc3n3c2c2c([n+]3C)CCCC2)cc1	-6	-17	5	37*	10
COc1ccc2c3c([nH]c2c1)[C@H](CO)N(CC1CC1)CC31CCN(Cc2ccccc2F)CC1	x	x	x	16	x
CCC(=O)N[C@@H]1C=C[C@@H](CC(=O)NCCN2CCCCC2)O[C@H]1CO	6	x	x	0	2
CN1c2ccc(-c3cccc(F)c3)cc2[C@@H]2[C@@H](CCN2S(=O)(=O)c2cccc(F)c2)[C@@H]1CO	0	23[16.7 µM]	x	0	1
Cc1ccc(S(=O)(=O)N[C@H]2CC[C@@H](CCNC(=O)Nc3ccc(Cl)cc3)O[C@@H]2CO)cc1	-3	x	x	10	1
CO[C@H]1CN(C)C(=O)c2cc(NC(=O)Nc3ccc(C(F)(F)F)cc3)ccc2OC[C@H](C)NC[C@H]1C	136*	x	x	-6	2
CN1CCN(c2cc(-c3cc(O)c4ncccc4c3)ccn2)CC1	-5	-6	-3	84*	-3
Cc1noc(C)c1NC(=O)N(C)C[C@H]1Oc2c(NC(=O)NC3CCCCC3)cccc2C(=O)N([C@H](C)CO)C[C@@H]1C	-1	-2[16.7 µM]	x	0	-1
Cc1ccc(-c2n[nH]c(S(C)(=O)=O)c2C#N)cc1	-10	x	0	x	3
C[C@@H]1CN([C@@H](C)CO)C(=O)c2cccc(NS(=O)(=O)c3ccc(F)cc3)c2O[C@H]1CN(C)Cc1ccc(C(=O)Nc2ccccc2N)cc1	-1	x	x	-2	0
C[C@@H]1CCCCO[C@H](CN(C)S(=O)(=O)c2cn(C)cn2)[C@@H](C)CN([C@@H](C)CO)C(=O)c2cc(NC(=O)CCCN(C)C)ccc2O1	-1	3[16.7 µM]	x	0	-2
Cc1ccccc1OC1C(=O)N(Cc2ccc3c(c2)OCO3)C1c1sccc1C (stereo unspecified)	x	158*	-2	x	x
N#C[C@@H]1[C@H](c2ccccc2-c2cccc(F)c2)[C@H](CO)N1C(=O)NC1CCCCC1	0	x	x	-3	-8
CN(C)c1ccc(C=C2C=C(c3ccccc3)OC2=O)cc1	8	1	x	-9	-1
COc1ccc(N2CCN(C(=O)CNC(=O)Cc3ccccc3)CC2)cc1	-1	-7	53*	0	-3
CCCN(C)C[C@H]1OCCCC[C@H](C)Oc2ccc(NS(=O)(=O)c3c(C)noc3C)cc2C(=O)N([C@@H](C)CO)C[C@H]1C	2	-1[16.7 µM]	x	-4	-4
Cc1sc2ncn(CC(=O)NC3CCCCC3)c(=O)c2c1C	-3	x	-22	-1	5

High-throughput results deposited in PubChem by Broad Institute.
